Published values of several laboratories.
Protocols differ between the studies behind these lines.
Method: competition with immobilised ligand
JAK3 JH1: Tyrosine-protein kinase JAK3, JH1 (JAK3, Homo sapiens, UniProt P52333)
JAK3: Tyrosine-protein kinase JAK3 (JAK3, Homo sapiens, UniProt P52333)

| SMILES | target | observed | concentration | remaining binding |
| --- | --- | --- | --- | --- |
| COc1ccnn2ncc(-c3ccnc(N(C)C)n3)c12 | JAK3 JH1 | cell-free assay | 1 µM | 94% |
| O=C(NCC1CCOCC1)c1n[nH]cc1NC(=O)c1c(F)cccc1F | JAK3 JH1 | binding | 1 µM | 91% |
| O=C(NCc1ncc(C(F)(F)F)cc1Cl)c1ccc2c(c1)C1(CCS(=O)(=O)CC1)[C@H](C1CC1)N2S(=O)(=O)c1ccc(F)cc1 | JAK3 JH1 | cell-free assay | 1 µM | 79% |
| CN(C)c1nccc(-c2cnn3ncccc23)n1 | JAK3 JH1 | cell-free assay | 1 µM | 0% |
| O=C(c1ccc(Nc2ncc(Cl)c(-c3ccc(Cl)s3)n2)cc1)N1CCC(N2CCCC2)CC1 | JAK3 JH1 | binding | 1 µM | 0.3% |
| COc1cnc(Nc2cccc(S(N)(=O)=O)c2)nc1N1CCN(c2ccccc2)CC1 | JAK3 JH1 | binding | 1 µM | 42% |
| CC1=C(C#N)C(c2ccc3c(c2)c(NC(=O)c2ccccc2C)nn3C)C(C#N)=C(C)N1 | JAK3 JH1 | cell-free assay | 1 µM | 83% |
| CCN1CCN(Cc2ccc(C(=O)Nc3ccc(C)c(Oc4ccc5c(c4)CC(=O)N5)c3)cc2C(F)(F)F)CC1 | JAK3 JH1 | binding | 1 µM | 97% |
| Cc1cnn2ncc(-c3ccnc(N(C)C)n3)c2c1 | JAK3 JH1 | cell-free assay | 1 µM | 91% |
| FC(F)(F)Oc1cccc(-c2cnc3ccc(-c4ccncc4)nn23)c1 | JAK3 JH1 | cell-free assay | 5 µM | 23% |
| N#Cc1ccccc1CSc1nnc2c(n1)[nH]c1ccccc12 | JAK3 JH1 | binding | 10 µM | 93% |
| O=C(NCCCN1CCOCC1)c1ccc(Nc2ncc(Cl)c(-c3ccc(Cl)s3)n2)cc1 | JAK3 JH1 | binding | 1 µM | 0.8% |
| Nc1ncc2c(n1)-c1c([nH]c3ccc(C#CC4CC4)cc13)CCCC2 | JAK3 JH1 | binding | 1 µM | 80% |
| Cc1cnc(Nc2ccc(C(=O)N3CCC(N4CCCC4)CC3)cc2)nc1-c1cc2ccccc2s1 | JAK3 JH1 | binding | 1 µM | 0% |
| C[C@@]1(Cc2ccc(C#N)cc2)C(=O)N(c2cc(Cl)cc(Cl)c2)c2ncc(C(=O)NC3(c4nc(C5CCC5)no4)CC3)n21 | JAK3 JH1 | cell-free assay | 1 µM | 100% |
| CC(C)(C)c1ccc(-c2nc(CBr)nn2-c2cccc(O)c2)cc1 | JAK3 | cell-free assay | 10 µM | 65% |
| CS(=O)(=O)NCC[C@H](NC(=O)c1cncc2c1cnn2-c1ccc(F)cc1)c1ccnc(S(C)(=O)=O)c1 | JAK3 JH1 | cell-free assay | 1 µM | 100% |
| C[C@@H]1CN(c2ccc3ncc(-c4ccc5[nH]nc(C6CC6)c5c4)n3n2)C[C@H](C)O1 | JAK3 | binding | 0.5 µM | 11% |
| CNC(=O)c1ccc(Nc2ncc(C(F)(F)F)c(NCc3nccnc3N(C)S(C)(=O)=O)n2)cc1 | JAK3 | binding | 1 µM | 8.2% |
| CN(C)c1nccc(-c2cnc3ncccn23)n1 | JAK3 JH1 | cell-free assay | 1 µM | 93% |
| O=S(=O)(NC1CCC(c2cc(F)ccc2F)(S(=O)(=O)c2ccc(Cl)cc2)CC1)C(F)(F)F (stereo not shown) | JAK3 JH1 | cell-free assay | 1 µM | 100% |
| C=CC(=O)N1CCC(C(=O)NCC(=O)N2CCN(c3nc(-c4cnc(N)nc4C(F)F)nc(N4CCOCC4)n3)CC2)CC1 | JAK3 JH1 | binding | 1 µM | 88% |
